According to ChEMBL document CHEMBL4038284, “Synthesis of novel quinoline-based 4,5-dihydro-1H-pyrazoles as potential anticancer, antifungal, antibacterial and antiprotozoal agents” (Eur J Med Chem, 2017):
Activity calls are given as the source filed them.

Experiments:
[1] = system: RPMI-8226; assay: Growth inhibition of human RPMI8226 cells at 10 uM incubated for 48 hrs by sulforhodamine B assay; format: functional, cell-based
Method in brief: (§1)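 NCI 60-line panel, single 10 μM dose. Cells were grown in RPMI-1640 with 5% FBS and 2 mM L-glutamine and pre-incubated 24 h before compound addition (DMSO stock). Exposure was 48 h at 37 °C, 5% CO2. Cells were fixed with cold TCA (10% final), stained with 0.4% SRB, bound dye dissolved in 10 mM Tris base, A515 read. Growth was taken relative to time-zero and untreated control plates.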

[2] = system: Cryptococcus neoformans; assay: Growth inhibition of Cryptococcus neoformans ATCC 32264 at 62.5 ug/ml incubated for 48 hrs under dark condition by broth microdilution method relative to control; format: functional; settings: ATCC 32264, 48 h, read-out: GI
Method in brief: (§2)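 CLSI M27-A3 broth microdilution in RPMI-1640, DMSO ≤1%. Inoculum 1-5 × 10^3 CFU/mL. Incubated 48 h at 30 °C, dark. % inhibition = 100 − (OD405 test − sterility control)/(OD405 growth control − sterility control), with growth and sterility control wells. Triplicate.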

[3] = system: M14; assay: Growth inhibition of human M14 cells at 10 uM incubated for 48 hrs by sulforhodamine B assay; format: functional, cell-based; method in brief: as §1
[4] = system: Candida albicans; assay: Antifungal activity against Candida albicans ATCC 10231 incubated for 48 hrs under dark condition by broth microdilution method; format: functional; settings: ATCC 10231, 48 h
Method in brief: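 CLSI M27-A3 broth microdilution in RPMI-1640, DMSO ≤1%, compounds at 250-0.98 µg/mL final. Inoculum 1-5 × 10^3 CFU/mL. Incubated 48 h at 30 °C in a moist dark chamber, read at OD405. MIC80 and MIC50 taken from % inhibition dose-response curves (mean ± SEM, triplicate). Amphotericin B was the positive control.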

[5] = system: HOP-92; assay: Growth inhibition of human HOP92 cells at 10 uM incubated for 48 hrs by sulforhodamine B assay; format: functional, cell-based; method in brief: as §1
[6] = system: CCRF-CEM; assay: Growth inhibition of human CCRF-CEM cells at 10 uM incubated for 48 hrs by sulforhodamine B assay; format: functional, cell-based
Method in brief: (§3)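 NCI 60-cell-line screen at a single 10 µM dose. Cells in RPMI-1640 with 5% FBS and 2 mM L-glutamine, pre-incubated 24 h, then treated for 48 h at 37 °C. TCA fixation, sulforhodamine B staining, absorbance at 515 nm. Percentage growth calculated against time-zero and untreated controls.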

[7] = system: SK-MEL-2; assay: Growth inhibition of human SK-MEL-2 cells at 10 uM incubated for 48 hrs by sulforhodamine B assay; format: functional, cell-based
Method in brief: (§4)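 NCI-60 single-dose screen at 10 µM for 48 h. Cells were grown in RPMI-1640 with 5% FBS and 2 mM L-glutamine and preincubated 24 h before compound. Time-zero plates were TCA-fixed at compound addition. After exposure, cells were TCA-fixed, stained with SRB and read at 515 nm. Percentage growth was calculated against time-zero and untreated-control absorbances.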

[8] = system: NCI/ADR-RES; assay: Growth inhibition of human NCI/ADR-RES cells at 10 uM incubated for 48 hrs by sulforhodamine B assay; format: functional, cell-based; method in brief: as §1
[9] = system: SF-268; assay: Growth inhibition of human SF268 cells at 10 uM incubated for 48 hrs by sulforhodamine B assay; format: functional, cell-based; method in brief: as §1
[10] = system: Cryptococcus neoformans; assay: Growth inhibition of Cryptococcus neoformans ATCC 32264 at 31.25 ug/ml incubated for 48 hrs under dark condition by broth microdilution method relative to control; format: functional; settings: ATCC 32264, 48 h, read-out: GI; method in brief: as §2
[11] = system: DU-145; assay: Growth inhibition of human DU145 cells at 10 uM incubated for 48 hrs by sulforhodamine B assay; format: functional, cell-based; method in brief: as §3
[12] = system: SN12C; assay: Growth inhibition of human SN12C cells at 10 uM incubated for 48 hrs by sulforhodamine B assay; format: functional, cell-based; method in brief: as §4
[13] = system: SW-620; assay: Growth inhibition of human SW620 cells at 10 uM incubated for 48 hrs by sulforhodamine B assay; format: functional, cell-based; method in brief: as §4
[14] = system: LOX IMVI; assay: Growth inhibition of human LOXIMVI cells at 10 uM incubated for 48 hrs by sulforhodamine B assay; format: functional, cell-based; method in brief: as §1
[15] = system: NCI-H23; assay: Growth inhibition of human NCI-H23 cells at 10 uM incubated for 48 hrs by sulforhodamine B assay; format: functional, cell-based; method in brief: as §1
[16] = system: SNB-19; assay: Growth inhibition of human SNB19 cells at 10 uM incubated for 48 hrs by sulforhodamine B assay; format: functional, cell-based; method in brief: as §4
[17] = system: Candida albicans; assay: Growth inhibition of Candida albicans ATCC 10231 at 31.25 ug/ml incubated for 48 hrs under dark condition by broth microdilution method relative to control; format: functional; settings: ATCC 10231, 48 h, read-out: GI; method in brief: as §2
[18] = system: SK-OV-3; assay: Growth inhibition of human SKOV3 cells at 10 uM incubated for 48 hrs by sulforhodamine B assay; format: functional, cell-based; method in brief: as §4
[19] = system: MCF7; assay: Growth inhibition of human MCF7 cells at 10 uM incubated for 48 hrs by sulforhodamine B assay; format: functional, cell-based; method in brief: as §1
[20] = system: PC-3; assay: Growth inhibition of human PC3 cells at 10 uM incubated for 48 hrs by sulforhodamine B assay; format: functional, cell-based; method in brief: as §1
[21] = system: Pseudomonas aeruginosa; assay: Antibacterial activity against Pseudomonas aeruginosa ATCC 27853 after 24 hrs by resazurin dye based microdilution assay; format: functional; settings: ATCC 27853, 24 h
Method in brief: (§5)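 MIC taken as the lowest concentration giving visible inhibition and/or by resazurin (1 mg/mL). Gentamicin was the control. Run in duplicate, repeated at least three times.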

[22] = system: OVCAR-5; assay: Growth inhibition of human OVCAR5 cells at 10 uM incubated for 48 hrs by sulforhodamine B assay; format: functional, cell-based; method in brief: as §1
[23] = system: MDA-MB-435; assay: Growth inhibition of human MDA-MB-435 cells at 10 uM incubated for 48 hrs by sulforhodamine B assay; format: functional, cell-based; method in brief: as §1
[24] = system: Malme-3M; assay: Growth inhibition of human MALME-3M cells at 10 uM incubated for 48 hrs by sulforhodamine B assay; format: functional, cell-based; method in brief: as §1
[25] = system: Escherichia coli; assay: Antibacterial activity against Escherichia coli ATCC 25922 after 24 hrs by resazurin dye based microdilution assay; format: functional; settings: ATCC 25922, 24 h; method in brief: as §5
[26] = system: A498; assay: Growth inhibition of human A498 cells at 10 uM incubated for 48 hrs by sulforhodamine B assay; format: functional, cell-based; method in brief: as §3
[27] = system: Candida albicans; assay: Growth inhibition of Candida albicans ATCC 10231 at 15.62 ug/ml incubated for 48 hrs under dark condition by broth microdilution method relative to control; format: functional; settings: ATCC 10231, 48 h, read-out: GI; method in brief: as §2
[28] = system: SF-295; assay: Growth inhibition of human SF295 cells at 10 uM incubated for 48 hrs by sulforhodamine B assay; format: functional, cell-based; method in brief: as §1
[29] = system: Staphylococcus aureus; assay: Antibacterial activity against methicillin-sensitive Staphylococcus aureus ATCC 25923 after 24 hrs by resazurin dye based microdilution assay; format: functional; settings: ATCC 25923, 24 h; method in brief: as §5
[30] = system: T47D; assay: Growth inhibition of human T47D cells at 10 uM incubated for 48 hrs by sulforhodamine B assay; format: functional, cell-based; method in brief: as §4
[31] = system: Staphylococcus aureus; assay: Antibacterial activity against vancomycin-intermediate Staphylococcus aureus after 24 hrs by resazurin dye based microdilution assay; format: functional; method in brief: as §5
[32] = system: NCI-H226; assay: Growth inhibition of human NCI-H226 cells at 10 uM incubated for 48 hrs by sulforhodamine B assay; format: functional, cell-based; method in brief: as §1
[33] = system: SNB-75; assay: Growth inhibition of human SNB75 cells at 10 uM incubated for 48 hrs by sulforhodamine B assay; format: functional, cell-based; method in brief: as §4

COc1ccc(C2=NN(c3ccc(Cl)cc3)C(c3cccc(Nc4ccnc5cc(Cl)ccc45)c3)C2)cc1 (configuration not stated)
inactive: growth inhibition (GI) [1] | growth inhibition (GI) [3] | growth inhibition (GI) [5] | growth inhibition (GI) [6] | growth inhibition (GI) [7] | growth inhibition (GI) [8] | growth inhibition (GI) [9] | growth inhibition (GI) [11] | growth inhibition (GI) [12] | growth inhibition (GI) [13] | growth inhibition (GI) [14] | growth inhibition (GI) [15] | growth inhibition (GI) [16] | growth inhibition (GI) [18] | growth inhibition (GI) [19] | growth inhibition (GI) [20] | growth inhibition (GI) [22] | growth inhibition (GI) [23] | growth inhibition (GI) [24] | growth inhibition (GI) [26] | growth inhibition (GI) [28] | growth inhibition (GI) [30] | growth inhibition (GI) [32] | growth inhibition (GI) [33]
14.1%: inhibition of growth at 62.5 µg/mL [2]
13.1%: inhibition of growth at 31.25 µg/mL [10]
≥ 250 µg/mL: MIC50 [4] | MIC80 [4]
> 1000 µg/mL: MIC [21] | MIC [25] | MIC [29] | MIC [31]
1.19%: inhibition of growth at 31.25 µg/mL [17]
0%: inhibition of growth at 15.62 µg/mL [27]

Clc1ccc(C2=NN(c3ccc(Cl)cc3)C(c3cccc(Nc4ccnc5cc(Cl)ccc45)c3)C2)cc1 (configuration not stated)
inactive: growth inhibition (GI) [1] | growth inhibition (GI) [3] | growth inhibition (GI) [5] | growth inhibition (GI) [6] | growth inhibition (GI) [7] | growth inhibition (GI) [8] | growth inhibition (GI) [9] | growth inhibition (GI) [11] | growth inhibition (GI) [12] | growth inhibition (GI) [13] | growth inhibition (GI) [14] | growth inhibition (GI) [15] | growth inhibition (GI) [16] | growth inhibition (GI) [18] | growth inhibition (GI) [19] | growth inhibition (GI) [20] | growth inhibition (GI) [22] | growth inhibition (GI) [23] | growth inhibition (GI) [24] | growth inhibition (GI) [26] | growth inhibition (GI) [28] | growth inhibition (GI) [30] | growth inhibition (GI) [32] | growth inhibition (GI) [33]
24.3%: inhibition of growth at 31.25 µg/mL [10]
25.8%: inhibition of growth at 62.5 µg/mL [2]
≥ 250 µg/mL: MIC50 [4] | MIC80 [4]
7.02%: inhibition of growth at 31.25 µg/mL [17]
> 1000 µg/mL: MIC [21] | MIC [25] | MIC [29] | MIC [31]
6.09%: inhibition of growth at 15.62 µg/mL [27]

Clc1ccc(C2=NN(c3ccccc3)C(c3cccc(Nc4ccnc5cc(Cl)ccc45)c3)C2)cc1 (configuration not stated)
≥ 250 µg/mL: MIC50 [4] | MIC80 [4]
0%: inhibition of growth at 62.5 µg/mL [2] | inhibition of growth at 31.25 µg/mL [10]
inactive: growth inhibition (GI) [1] | growth inhibition (GI) [3] | growth inhibition (GI) [5] | growth inhibition (GI) [6] | growth inhibition (GI) [7] | growth inhibition (GI) [8] | growth inhibition (GI) [9] | growth inhibition (GI) [11] | growth inhibition (GI) [12] | growth inhibition (GI) [13] | growth inhibition (GI) [14] | growth inhibition (GI) [15] | growth inhibition (GI) [16] | growth inhibition (GI) [18] | growth inhibition (GI) [19] | growth inhibition (GI) [20] | growth inhibition (GI) [22] | growth inhibition (GI) [23] | growth inhibition (GI) [24] | growth inhibition (GI) [26] | growth inhibition (GI) [28] | growth inhibition (GI) [30] | growth inhibition (GI) [32] | growth inhibition (GI) [33]
4.92%: inhibition of growth at 31.25 µg/mL [17]
> 1000 µg/mL: MIC [21] | MIC [25] | MIC [29] | MIC [31]
4.29%: inhibition of growth at 15.62 µg/mL [27]
